Test results as given in ChEMBL document CHEMBL1151697, “Synthesis and structure-activity relationships for biphenyl H3 receptor antagonists with moderate anti-cholinesterase activity” (Bioorg Med Chem, 2008).
Active and inactive are the calls of the source. The rule behind the calls is not given here.

Assays:
Histamine H3 receptor [1] = molecular target: Histamine H3 receptor (Rattus norvegicus, UniProt Q9QYN8); assay: Displacement of [3H]RAMHA from histamine H3 receptor in Wistar rat brain membrane; assay type: cell membranes
Histamine H3 receptor (Rattus norvegicus, UniProt Q9QYN8), sequence (Q9QYN8 whole entry): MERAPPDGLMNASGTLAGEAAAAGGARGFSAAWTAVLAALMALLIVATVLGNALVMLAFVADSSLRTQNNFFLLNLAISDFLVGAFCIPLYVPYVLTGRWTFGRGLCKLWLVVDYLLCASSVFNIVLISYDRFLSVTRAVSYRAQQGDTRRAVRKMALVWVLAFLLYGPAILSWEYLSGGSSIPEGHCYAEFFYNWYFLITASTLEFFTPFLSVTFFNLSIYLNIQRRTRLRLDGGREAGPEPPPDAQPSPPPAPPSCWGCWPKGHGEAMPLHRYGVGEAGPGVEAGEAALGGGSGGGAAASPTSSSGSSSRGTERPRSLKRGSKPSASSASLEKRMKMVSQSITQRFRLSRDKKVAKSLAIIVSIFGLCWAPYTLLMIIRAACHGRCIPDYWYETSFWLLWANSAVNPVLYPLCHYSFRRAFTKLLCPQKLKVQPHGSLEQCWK
In short: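 Membranes from male Wistar rat brain (150–200 g) incubated 45 min with 0.5 nM [3H]RAMHA and compound (0.03 nM to 10 µM) in 50 mM Tris–HCl pH 7.4, 50 mM NaCl, 0.5 mM EDTA. Vacuum filtration, two ice-cold buffer rinses. Nonspecific binding set with 10 µM thioperamide. pKi by Cheng–Prusoff.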

Histamine H3 receptor [2] = molecular target: T1, Histamine H3 receptor (Homo sapiens, UniProt Q9Y5N1); assay: Antagonist activity at human histamine H3 receptor expressed in SK-N-MC cells by CRE-mediated beta-galactosidase reporter gene assay administered 10 mins before (R)-alpha-methylhistamine challenge after 6 hrs; assay type: functional, cell-based
T1 sequence (Q9Y5N1 whole entry): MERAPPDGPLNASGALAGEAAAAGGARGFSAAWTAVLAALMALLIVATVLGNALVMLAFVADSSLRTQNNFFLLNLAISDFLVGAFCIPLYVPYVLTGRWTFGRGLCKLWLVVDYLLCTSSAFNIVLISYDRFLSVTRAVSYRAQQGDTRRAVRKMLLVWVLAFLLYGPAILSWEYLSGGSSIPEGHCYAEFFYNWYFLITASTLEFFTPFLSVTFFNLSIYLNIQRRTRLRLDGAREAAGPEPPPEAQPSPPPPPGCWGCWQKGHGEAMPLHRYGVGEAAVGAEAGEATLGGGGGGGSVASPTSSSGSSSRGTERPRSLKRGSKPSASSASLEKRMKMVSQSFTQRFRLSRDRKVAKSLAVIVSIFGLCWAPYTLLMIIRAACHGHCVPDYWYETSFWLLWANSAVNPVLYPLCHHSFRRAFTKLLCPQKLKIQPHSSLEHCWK
In short: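 SK-N-MC cells stably carrying human H3 and a β-galactosidase reporter. Compound added to medium, forskolin 5 min later, then (R)-α-methylhistamine 10 min after compound; 6 h at 37 °C. Cells lysed in phosphate assay buffer (pH 8) with 0.5% Triton and 40 mM β-mercaptoethanol; β-galactosidase read at 570 nm. Means of 4–6 experiments.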

SK-N-MC [3] = assay: Cytotoxicity against human SK-N-MC cells at 1 uM after 6 hrs by MTT test; assay type: functional, cell-based
In short: (§1)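 MTT viability test: SK-N-MC cells held 6 h with compound (1–10 µM) or vehicle. MTT (5 mg/ml stock) added for 3 h, cells washed in PBS, formazan dissolved in 0.1 N HCl in isopropanol, absorbance read at 570 nm. Viability given relative to control.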

[4] = molecular target: T2, Acetylcholinesterase (Rattus norvegicus) (UniProt P37136); assay: Inhibition of acetylcholinesterase in Wistar rat brain homogenate at upto 10 uM by Ellman's method; assay type: tissue-based
T2 sequence (whole entry): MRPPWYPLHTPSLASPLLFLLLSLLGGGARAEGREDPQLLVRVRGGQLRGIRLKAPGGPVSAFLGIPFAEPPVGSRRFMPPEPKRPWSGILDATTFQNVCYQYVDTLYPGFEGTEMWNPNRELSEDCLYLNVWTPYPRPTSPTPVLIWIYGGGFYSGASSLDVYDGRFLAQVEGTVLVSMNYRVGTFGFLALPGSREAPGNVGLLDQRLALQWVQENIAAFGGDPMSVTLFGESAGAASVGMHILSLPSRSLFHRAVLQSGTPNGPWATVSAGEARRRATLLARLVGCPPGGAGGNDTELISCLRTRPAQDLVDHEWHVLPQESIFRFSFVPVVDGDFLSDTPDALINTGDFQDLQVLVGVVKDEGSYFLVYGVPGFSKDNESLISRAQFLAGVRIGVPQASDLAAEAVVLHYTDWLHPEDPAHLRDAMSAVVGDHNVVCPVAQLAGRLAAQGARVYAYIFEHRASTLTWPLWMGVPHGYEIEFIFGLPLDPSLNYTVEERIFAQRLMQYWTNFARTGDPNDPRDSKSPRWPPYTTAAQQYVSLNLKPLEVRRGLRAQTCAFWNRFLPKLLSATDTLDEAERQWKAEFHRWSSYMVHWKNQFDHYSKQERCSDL

Histamine H3 receptor [5] = molecular target: T1, Histamine H3 receptor; assay: Displacement of [3H]RAMHA from human histamine H3 receptor expressed in SK-N-MC cells; assay type: cell-based
In short: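 SK-N-MC membranes bearing human H3 incubated 60 min at room temperature with 0.5 nM [3H]-(R)-α-methylhistamine and competitor (0.01 nM to 10 µM). Rapid filtration, two washes in ice-cold 50 mM Tris–HCl/5 mM EDTA. Nonspecific binding with 10 µM histamine. pKi via Cheng–Prusoff; means of 4–6 experiments.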

Histamine H4 receptor = Histamine H4 receptor (Homo sapiens, UniProt Q9H3N8); assay: Displacement of [3H]histamine from human histamine H4 receptor expressed in SK-N-MC cells at upto 10 uM
Histamine H4 receptor, sequence (Q9H3N8 whole entry): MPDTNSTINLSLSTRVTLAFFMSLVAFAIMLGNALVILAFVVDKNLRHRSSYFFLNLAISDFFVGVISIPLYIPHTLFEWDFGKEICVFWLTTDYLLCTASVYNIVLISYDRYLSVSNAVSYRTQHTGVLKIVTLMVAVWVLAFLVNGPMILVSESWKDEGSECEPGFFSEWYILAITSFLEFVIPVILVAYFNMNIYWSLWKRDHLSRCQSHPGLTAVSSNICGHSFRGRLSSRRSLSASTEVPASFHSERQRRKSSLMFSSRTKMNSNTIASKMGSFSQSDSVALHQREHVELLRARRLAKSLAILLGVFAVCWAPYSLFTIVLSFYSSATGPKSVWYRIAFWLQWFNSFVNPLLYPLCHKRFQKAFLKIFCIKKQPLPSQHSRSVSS

SK-N-MC [6] = assay: Cytotoxicity against human SK-N-MC cells at 10 uM after 6 hrs by MTT test; assay type: functional, cell-based; in short: as §1
[7] = molecular target: Histamine H1 receptor (Cavia porcellus) (UniProt P31389); assay: Antagonist activity at histamine H1 receptor in guinea pig terminal ileum at upto 10 uM; assay type: functional, tissue-based
Histamine H1 receptor (Cavia porcellus), sequence (P31389 whole entry): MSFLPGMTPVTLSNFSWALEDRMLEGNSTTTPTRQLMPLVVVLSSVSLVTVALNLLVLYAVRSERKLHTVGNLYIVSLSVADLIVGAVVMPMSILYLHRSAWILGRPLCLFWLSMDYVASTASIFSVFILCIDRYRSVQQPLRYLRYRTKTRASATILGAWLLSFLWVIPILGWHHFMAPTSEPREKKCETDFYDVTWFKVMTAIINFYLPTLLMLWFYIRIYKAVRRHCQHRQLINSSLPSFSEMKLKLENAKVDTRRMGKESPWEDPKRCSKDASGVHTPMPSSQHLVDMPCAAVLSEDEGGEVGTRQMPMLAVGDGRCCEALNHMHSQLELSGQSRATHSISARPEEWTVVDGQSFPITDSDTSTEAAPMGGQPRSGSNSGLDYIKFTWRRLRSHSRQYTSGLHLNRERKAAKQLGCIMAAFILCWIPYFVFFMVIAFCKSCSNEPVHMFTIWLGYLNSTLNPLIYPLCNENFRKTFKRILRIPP
In short: (§2)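 Guinea-pig (250–350 g) terminal ileum (H1) suspended isometrically in Krebs–Henseleit at 37 °C, aerated 95% O2–5% CO2. Cumulative histamine curves (1 nM to 1 µM) run without and with compound up to 10 µM. pKB (apparent pA2) from Furchgott's equation; pD2′ from Van Rossum's equation when antagonism was non-surmountable.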

[8] = molecular target: Histamine H2 receptor (Cavia porcellus) (UniProt P47747); assay: Antagonist activity at histamine H2 receptor in guinea pig atrium assessed as changes in rate of spontaneous beat at upto 10 uM; assay type: functional, tissue-based; conditions: Cardiac atrium
Histamine H2 receptor (Cavia porcellus), sequence (P47747 whole entry): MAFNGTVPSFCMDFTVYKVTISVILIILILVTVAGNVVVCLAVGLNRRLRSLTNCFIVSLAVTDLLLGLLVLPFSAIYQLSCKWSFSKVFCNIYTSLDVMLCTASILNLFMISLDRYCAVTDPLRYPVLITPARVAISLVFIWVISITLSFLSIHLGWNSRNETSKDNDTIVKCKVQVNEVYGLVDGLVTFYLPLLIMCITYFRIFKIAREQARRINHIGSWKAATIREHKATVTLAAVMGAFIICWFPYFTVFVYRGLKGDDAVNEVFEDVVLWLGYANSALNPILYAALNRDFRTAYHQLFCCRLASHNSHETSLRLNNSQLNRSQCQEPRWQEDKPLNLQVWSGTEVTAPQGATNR
In short: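 Guinea-pig atria (H2) in Ringer–Locke at 31 °C (mM: NaCl 154.0, KCl 5.6, CaCl2 1.08, NaHCO3 5.95, glucose 11.1), gassed 95% O2–5% CO2. Spontaneous beating rate recorded by cardiotachograph. Cumulative dimaprit curves (0.1–100 µM) run without and with compound up to 10 µM. Affinity given as pKB by Furchgott, or as pD2′ by Van Rossum if non-surmountable.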

[9] = molecular target: Histamine H3 receptor (Cavia porcellus) (UniProt Q9JI35); assay: Antagonist activity at histamine H3 receptor in electrically-stimulated guinea pig ileum assessed as inhibition of (R)-alpha-methylhistamine-induced twitch contraction in presence of 1 uM mepyramine; assay type: functional, tissue-based
Histamine H3 receptor (Cavia porcellus), sequence (Q9JI35 whole entry): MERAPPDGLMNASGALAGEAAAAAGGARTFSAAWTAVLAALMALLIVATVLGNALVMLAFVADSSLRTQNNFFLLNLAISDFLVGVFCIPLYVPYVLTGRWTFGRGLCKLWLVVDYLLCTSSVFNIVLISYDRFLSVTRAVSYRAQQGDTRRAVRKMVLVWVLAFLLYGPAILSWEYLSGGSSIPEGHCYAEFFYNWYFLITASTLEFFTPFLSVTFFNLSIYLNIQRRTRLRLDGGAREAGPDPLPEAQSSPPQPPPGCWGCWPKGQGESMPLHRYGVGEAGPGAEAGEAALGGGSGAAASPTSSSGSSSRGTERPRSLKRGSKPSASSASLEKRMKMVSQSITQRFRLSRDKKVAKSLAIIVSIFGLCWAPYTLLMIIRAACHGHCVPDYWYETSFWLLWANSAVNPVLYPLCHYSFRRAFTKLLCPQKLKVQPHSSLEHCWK
In short: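 Guinea-pig ileum, electrically stimulated (0.1 Hz, 1 ms, submaximal voltage). Twitch inhibition by cumulative (R)-α-methylhistamine (1 nM to 1 µM) with 1 µM mepyramine present. Compounds tested at 1 nM to 30 µM. Potency as pKB from Furchgott's equation, or as pD2′ (Van Rossum) for non-surmountable antagonism.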

Acetylcholinesterase = molecular target: T3, Acetylcholinesterase (Rattus norvegicus, UniProt P37136); assay: Inhibition of acetylcholinesterase in Wistar rat brain homogenate by Ellman's method; assay type: tissue-based
T3 sequence (P37136 whole entry): T2 sequence (whole entry)

[10] = molecular target: T2, Acetylcholinesterase (Rattus norvegicus); assay: Inhibition of acetylcholinesterase in Wistar rat brain homogenate at upto 1 to 100 uM by Ellman's method; assay type: tissue-based
In short: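 Male Wistar rat (150–200 g) brain homogenate in 0.1 M phosphate buffer (pH 8.0) with DTNB (5 mM) and compound at 1–100 µM. Reaction started at 37 °C by adding acetylthiocholine (75 mM solution) and stopped after 15 min with 4% formalin. 5-Thio-2-nitrobenzoate absorbance at 412 nm. Percent inhibition versus control; reported as pIC50.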

[11] = molecular target: Histamine H1 receptor (Cavia porcellus) (UniProt P31389); assay: Antagonist activity at histamine H1 receptor in guinea pig terminal ileum; assay type: functional, tissue-based; in short: as §2

| Compound | Ki (Histamine H3 receptor [1]) [nM] | pKb (Histamine H3 receptor [2]) | Activity (SK-N-MC [3]) | Activity [4] | Ki (Histamine H3 receptor [5]) [nM] | Activity (Histamine H4 receptor) | Activity (SK-N-MC [6]) | Activity [7] | Activity [8] | pKb [9] | IC50 (Acetylcholinesterase) [nM] | inhibition [10] [%] | pD2 [11] | pKb [11] |
| --- | --- | --- | --- | --- | --- | --- | --- | --- | --- | --- | --- | --- | --- | --- |
| c1cc(-c2ccc(CN3CCOCC3)cc2)ccc1CN1CCCCC1 | 15.5 | 7.77 | Not toxic | inactive | 19.5 | inactive | Not toxic | inactive | inactive | 9.07 | – | – | – | – |
| CC1CCN(Cc2ccc(-c3ccc(CN4CCCCC4)cc3)cc2)CC1 | 5.75 | 8.64 | Not toxic | – | 2.4 | inactive | Not toxic | inactive | inactive | 8.75 | 1410 | 93 | – | – |
| CC(=O)N1CCN(Cc2ccc(-c3ccc(CN4CCCCC4)cc3)cc2)CC1 | – | 7.86 | Not toxic | – | – | inactive | Not toxic | – | inactive | 7.79 | 11500 | 79 | 4.46 | – |
| O=C1CCCCN1Cc1ccc(-c2ccc(CN3CCCCC3)cc2)cc1 | – | 7.46 | Not toxic | inactive | – | inactive | Not toxic | inactive | inactive | 7.57 | – | – | – | – |
| CN(C)CCc1ccc(-c2ccc(CCN(C)C)cc2)cc1 | 19.5 | 8.06 | – | inactive | 5.13 | inactive | – | inactive | inactive | 8.04 | – | – | – | – |
| CCN(CC)Cc1ccc(-c2ccc(CN(CC)CC)cc2)cc1 | 2.4 | 8.96 | Not toxic | inactive | 2.82 | inactive | Not toxic | inactive | inactive | 9.34 | – | – | – | – |
| CCN(CC)Cc1ccc(-c2ccc(CN3CCCCC3)cc2)cc1 | 2.57 | 8.9 | Not toxic | inactive | 1.95 | inactive | Not toxic | inactive | inactive | 9.41 | – | – | – | – |
| CCCN(CCC)Cc1ccc(-c2ccc(CN3CCCCC3)cc2)cc1 | 3.16 | 8.18 | Not toxic | – | 1.74 | inactive | Not toxic | – | inactive | 9.12 | 1480 | 93 | – | 5.48 |
| CN(Cc1ccc(-c2ccc(CN3CCCCC3)cc2)cc1)C1CCCCC1 | 7.41 | 9.19 | Not toxic | – | 2.75 | inactive | Not toxic | – | inactive | 8.46 | 1380 | 93 | – | 5.56 |
| C(CCCCN1CCCCC1)CCCCN1CCCCC1 | 15.8 | – | – | – | 4.47 | – | – | – | – | – | – | – | – | – |
| CC1CCN(Cc2ccc(-c3ccc(CN4CCC(C)CC4)cc3)cc2)CC1 | – | 7.68 | Not toxic | – | – | inactive | Not toxic | – | inactive | 7.3 | 3550 | 83 | – | 5.89 |
| c1cc(-c2ccc(CN3CCOCC3)cc2)ccc1CN1CCOCC1 | – | 7.67 | Not toxic | inactive | – | inactive | Not toxic | inactive | inactive | – | – | – | – | – |
| CN(C)Cc1ccc(-c2ccc(CN(C)C)cc2)cc1 | – | 8.17 | Not toxic | inactive | – | inactive | Not toxic | inactive | inactive | 8.46 | – | – | – | – |
